Test results published in publication PMC7317421 (Clinical Pharmacology in Drug Development, 2020).
Read-outs that look alike come from different tables or passages of the source.

How the values were obtained:
[1] = humans; cited from earlier work
[2] = Plasma pharmacokinetics, single ascending oral doses after overnight fast; format: in vivo, human; conditions: fasted, Part 1; for AUC0‐∞ / Cmax: arithmetic mean (SD); for t½: mean ± SD
Procedure, shortened: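 Randomized, double‑blind, placebo‑controlled interleaving crossover in 2 cohorts of 8. Each cohort received 4 ascending single doses, ≥10 days apart, taken with water after a ≥10‑h overnight fast. Blood sampled up to 72 h postdose. Plasma was extracted by protein precipitation with a stable‑isotope internal standard and measured by LC‑MS/MS with calibration 2.00–1000 ng/mL (LLOQ 2.00 ng/mL). Noncompartmental parameters were summarized descriptively by dose.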

[3] = format: in vivo, human; conditions: for AUCtau / Cmax: mean (SD)
[4] = format: in vivo, human; conditions: for Median Tmax (range) / Cmax / t½: 100 mg single oral dose, Part 3; for Cmax: arithmetic mean (SD); for t½: mean ± SD
hepatic DNL = assay: Fructose-stimulated hepatic DNL inhibition; format: in vivo, human
Procedure, shortened: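 Part 2, with baseline on day −6 and repeat on day 14 of dosing. On the evening/night before each challenge, subjects drank 4 doses of 70% D2O (60 mL each). Oral fructose 0.25 g/kg was then given every 30 min from 0 to 9.5 h, with dosing at 0 h. Body‑water deuterium was measured. Triglyceride‑palmitate was isolated from plasma by Folch extraction and TLC, and its methyl ester analysed by GC‑pyrolysis isotope‑ratio MS. Basal‑adjusted % newly made palmitate and AUEC10 were calculated.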

[5] = Safety and tolerability: adverse events, vital signs, ECG; format: in vivo, human
Procedure, shortened: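 Observed and self‑reported AEs, clinically significant physical‑exam changes and abnormal laboratory results were recorded. Vital signs and 12‑lead ECGs were monitored throughout. In Part 2, AEs were tallied separately for drug alone (days 1‑13) and for the periods with fructose/D2O. The safety set was everyone receiving ≥1 dose of study drug or fructose/D2O. Data were reviewed on an ongoing basis and summarized descriptively.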

[6] = Fasting and postprandial serum triglycerides and fasting lipids; format: in vivo, human
Procedure, shortened: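 Part 2, randomized 4:1 to drug or placebo with food, once daily or every 12 hours on days 1‑14. Fasting lipids were sampled after overnight fasts over 16 days. Total cholesterol, direct LDL and HDL were run on an automated chemistry analyzer. Postprandial triglycerides: 12 serial samples over 24 h on days 0 and 12. AUEC by trapezoid rule, averaged as AUEC24/24 when first, last and ≥75% of samples were available. Baseline was the mean of 0‑h values on days 0‑1.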

[7] = Platelet count and mean platelet volume; format: in vivo, human
[8] = rats; cited from earlier work
[9] = monkeys; cited from earlier work
[10] = 100 mg single dose, high‐fat meal vs fasted
[11] = 100 mg every 12 hours, same withdrawn subject

## Cc1nc2ccc(C(=O)N3CCC4(CC3)CC(=O)c3c(cnn3C(C)C)C4)cc2[nH]1 [PF‐05175157]
[1]
  platelet count: decreased platelet count

## COc1cc(C(=O)N2CCC3(CC2)CC(=O)c2c(cnn2C(C)C)C3)cc(-c2ccc(C(=O)O)cc2)n1 [PF‐05221304]
[2]; 1 mg single oral dose
  Median Tmax (range): 2.0 (1.0‐3.0) h
  AUC0‐∞: 670.5 (182.2) ng·h/mL
  Cmax: 48.3 (8.2) ng/mL
  t½: 13.6 ± 3.4 h
[2]; 3 mg single oral dose
  Median Tmax (range): 2.5 (1.1‐4.0) h
  AUC0‐∞: 2508 (476.0) ng·h/mL
  Cmax: 177.0 (46.3) ng/mL
  t½: 13.5 ± 3.5 h
[2]; 10 mg single oral dose
  Median Tmax (range): 3.0 (1.0‐5.0) h
  AUC0‐∞: 8603 (1603.8) ng·h/mL
  Cmax: 608.5 (134.0) ng/mL
  t½: 18.3 ± 2.3 h
[2]; 30 mg single oral dose
  Median Tmax (range): 2.0 (0.5‐4.0) h
  Cmax: 2008 (421.7) ng/mL
  t½: 17.6 ± 2.6 h
[2]; 100 mg single oral dose
  Median Tmax (range): 2.0 (1.0‐4.0) h
  Cmax: 7435 (1904.5) ng/mL
  t½: 16.0 ± 3.6 h
[2]; 200 mg single oral dose
  Median Tmax (range): 2.0 (0.5‐4.0) h
  t½: 15.3 ± 3.4 h
[2]; 240 mg single oral dose
  Median Tmax (range): 1.5 (1.0‐4.0) h
  t½: 15.2 ± 2.8 h
[3]; Day 1, 1 mg every 12 hours
  Median Tmax (range): 3.0 (3.0‐5.0) h
  AUCtau: 384.5 (71.1) ng·h/mL
  Cmax: 54.4 (9.0) ng/mL
[3]; Day 1, 3 mg every 12 hours
  Median Tmax (range): 5.0 (2.0‐6.0) h
  AUCtau: 1038 (131.4) ng·h/mL
  Cmax: 142.7 (21.2) ng/mL
[3]; Day 1, 10 mg every 12 hours
  Median Tmax (range): 3.5 (1.0‐5.0) h
  AUCtau: 3811 (767.3) ng·h/mL
  Cmax: 584.6 (91.2) ng/mL
[3]; Day 1, 30 mg every 12 hours
  Median Tmax (range): 5.0 (3.0‐5.0) h
  Cmax: 1689 (256.7) ng/mL
[3]; Day 1, 40 mg once daily
  Median Tmax (range): 4.0 (2.0‐8.0) h
  Cmax: 1986 (591.8) ng/mL
[3]; Day 1, 100 mg every 12 hours
  Median Tmax (range): 3.5 (0.5‐5.0) h
  Cmax: 6831 (1388.6) ng/mL
[3]; Day 1, 100 mg once daily
  Median Tmax (range): 4.0 (2.0‐6.0) h
  Cmax: 5965 (1252.2) ng/mL
[3]; Day 7, 1 mg every 12 hours
  Median Tmax (range): 3.0 (2.0‐5.0) h
  AUCtau: 760.4 (202.4) ng·h/mL
  Cmax: 91.4 (19.3) ng/mL
[3]; Day 7, 3 mg every 12 hours
  Median Tmax (range): 5.0 (3.0‐5.1) h
  AUCtau: 2264 (484.8) ng·h/mL
  Cmax: 283.1 (49.1) ng/mL
[3]; Day 7, 10 mg every 12 hours
  Median Tmax (range): 5.0 (5.0‐6.0) h
  AUCtau: 8334 (2131.6) ng·h/mL
  Cmax: 1009 (215.9) ng/mL
[3]; Day 7, 30 mg every 12 hours
  Median Tmax (range): 5.0 (3.0‐6.0) h
  Cmax: 3229 (741.0) ng/mL
[3]; Day 7, 40 mg once daily
  Median Tmax (range): 4.0 (3.0‐6.0) h
  Cmax: 2654 (674.6) ng/mL
[3]; Day 7, 100 mg every 12 hours
  Median Tmax (range): 3.5 (3.0‐5.0) h
[3]; Day 7, 100 mg once daily
  Median Tmax (range): 4.0 (2.0‐6.0) h
  Cmax: 7894 (1117.5) ng/mL
[3]; day 7, Part 2
  excreted in urine as unchanged drug over the dosing interval (Aeτ): Less than 1%
[3]; every‐12‐hour dosing
  accumulation for AUCtau: approximately 2 fold
[3]; multiple oral doses 1‐100 mg every 12 hours and 40‐100 mg once daily with food
  median Tmax: 3 to 5 h
[3]; once‐daily dosing
  accumulation for AUCtau: approximately 1.5 fold
[3]; repeated dosing, Part 2
  steady state achieved (trough concentrations): ≤ 7 days
[4]; 100 mg single dose, fasted
  Geometric mean AUC0‐∞: 79 320 ng·h/mL
[4]; 100 mg single dose, fasted, CV% 25%
  geometric mean Cmax: 7479 ng/mL
[4]; 100 mg single dose, fed
  Geometric mean AUC0‐∞: 72 360 ng·h/mL
[4]; 100 mg single dose, fed, CV% 41%
  geometric mean Cmax: 5592 ng/mL
[4]; [10]
  decrease of AUC0‐∞ with food: ~9%
  plasma Cmax reduction with food: 25%
[4]; fasted state
  Median Tmax (range): 2.5 (1.0‐3.0) h
  Cmax: 7671 (1699.8) ng/mL
  t½: 12.3 ± 2.0 h
[4]; fed state
  Median Tmax (range): 5.0 (2.0‐8.0) h
  Cmax: 5947 (1982.1) ng/mL
  t½: 13.2 ± 3.5 h
Hepatic DNL; 10 mg Q12H, day 14 vs baseline (day −6)
  Adjusted % inhibition of newly made triglyceride‐palmitate (DNL), AUEC10: 80.0%
Hepatic DNL; doses <40 mg/day
  hepatic DNL inhibition over a 10‐hour period postdose: ≤ 80%
Hepatic DNL; doses ≥40 mg/day, 14 days
  inhibition of DNL (AUEC of newly made triglyceride‐palmitate), near‐maximal: > 90%
[5]; Part 1 (single doses, PF‐05221304 or placebo periods)
  subjects with AEs: 5 subjects
[5]; Part 3 (100 mg single dose fed/fasted)
  subjects with AEs: 3 subjects
[5]; all parts
  vital signs or cardiac conduction intervals (12‐lead ECG): no clinically significant changes
[5]; single 1‐240 mg, repeated 2‐200 mg daily
  tolerability: well tolerated at all doses
[5]; up to 240 mg single, 200 mg/day repeated
  maximum tolerated dose: not identified
[6]; [11]
  elevated fasting serum triglyceride levels (1 subject): 2.1 fold
  elevated postprandial serum triglyceride levels (1 subject): 2.6 fold
[6]; repeated daily doses ≥40 mg/day
  fasting and postprandial serum triglyceride levels: increased
[7]; 100 mg every 12 hours, day 13 + 24 hours, one person
  maximum decline from day 0 in platelet count (1 subject, moderate AE): 53 000 /µL
[7]; doses ≥20 mg/day administered every 12 hours
  platelet volume: increases in platelet volume
[7]; repeated doses ≤40 mg/day
  platelet count: No change in platelet count
[7]; repeated dosing ≥60 mg/day
  platelet count: gradual decline in platelet count from day 7 onward
[7]; repeated dosing, Part 2
  lowest platelet count observed: ≥ 100 000 /µL
[7]; single doses, 1‐ to 240‐mg dose range
  platelet count: did not change
[8]
  asymmetric hepatic distribution: ≥ 100 fold
[9]
  asymmetric hepatic distribution: ≥ 100 fold
